Assays:
Vaccinia virus = assay: Antiviral activity against Vaccinia virus infected in HEL cells assessed as inhibition of virus-induced cytopathicity; type: functional, organism-based; conditions: Orthopoxvirus vaccinia
[1] = test system: Vesicular stomatitis virus; assay: Antiviral activity against Vesicular stomatitis virus infected in human HeLa cells assessed as inhibition of virus-induced cytopathicity; type: functional, organism-based
Human betaherpesvirus 5 [2] = assay: Antiviral activity against Human cytomegalovirus Davis infected in HEL cells assessed as inhibition of virus-induced cytopathicity; type: functional, organism-based; conditions: Human betaherpesvirus 5, Davis
[3] = Cytotoxicity against MDCK cells assessed as alteration of cell morphology by microscopic analysis; type: cell-based, Canis lupus familiaris; conditions: dog
Human alphaherpesvirus 1 [4] = assay: Antiviral activity against Herpes simplex virus 1 KOS infected in HEL cells assessed as inhibition of virus-induced cytopathicity; type: functional, organism-based; conditions: Human alphaherpesvirus 1, KOS
Influenza A virus H3N2 [5] = assay: Antiviral activity against Influenza A virus H3N2 infected in MDCK cells assessed as inhibition of virus-induced visual cytopathicity; type: functional, organism-based
Influenza B virus [6] = assay: Antiviral activity against Influenza B virus infected in MDCK cells assessed as inhibition of virus-induced visual cytopathicity; type: functional, organism-based
[7] = test system: Respiratory syncytial virus; assay: Antiviral activity against Respiratory syncytial virus infected in human HeLa cells assessed as inhibition of virus-induced cytopathicity; type: functional, organism-based
[8] = Cytotoxicity against human HeLa cells assessed as alteration of cell morphology by microscopic analysis; type: cell-based
Influenza A virus H3N2 [9] = assay: Antiviral activity against Influenza A virus H3N2 infected in MDCK cells assessed as inhibition of virus-induced cytopathicity by MTS assay; type: functional, organism-based
[10] = Cytotoxicity against HEL cells assessed as alteration of cell morphology by microscopic analysis; type: cell-based; conditions: human
In short: (§1)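 The value is the minimal cytotoxic concentration (MCC), the lowest concentration that causes a microscopically visible change in cell morphology. It was read in the same HEL or Vero cell cultures used for the antiviral tests.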

Human alphaherpesvirus 3 [11] = assay: Antiviral activity against thymidine kinase expressing Varicella-Zoster virus infected in HEL cells assessed as reduction in virus plaque formation; type: functional, organism-based; conditions: Human alphaherpesvirus 3, HEL
Yellow fever virus = assay: Antiviral activity against Yellow fever virus infected in African green monkey Vero cells assessed as inhibition of virus-induced cytopathicity; type: functional, organism-based
Human alphaherpesvirus 3 [12] = assay: Antiviral activity against thymidine kinase deficient Varicella-Zoster virus infected in HEL cells assessed as reduction in virus plaque formation; type: functional, organism-based; conditions: Human alphaherpesvirus 3, HEL
Influenza A virus [13] = assay: Antiviral activity against Influenza A virus H1N1 infected in MDCK cells assessed as inhibition of virus-induced visual cytopathicity; type: functional, organism-based
Punta Toro virus = assay: Antiviral activity against Punta Toro virus infected in African green monkey Vero cells assessed as inhibition of virus-induced cytopathicity; type: functional, organism-based
Sindbis virus = assay: Antiviral activity against Sindbis Virus infected in African green monkey Vero cells assessed as inhibition of virus-induced cytopathicity; type: functional, organism-based
Coxsackievirus B4 = assay: Antiviral activity against Coxsackie virus B4 infected in African green monkey Vero cells assessed as inhibition of virus-induced cytopathicity; type: functional, organism-based; conditions: Enterovirus B
Human betaherpesvirus 5 [14] = assay: Antiviral activity against Human cytomegalovirus AD169 infected in HEL cells assessed as inhibition of virus-induced cytopathicity; type: functional, organism-based; conditions: Human betaherpesvirus 5, AD169, HEL
Influenza B virus [15] = assay: Antiviral activity against Influenza B virus infected in MDCK cells assessed as inhibition of virus-induced cytopathicity by MTS assay; type: functional, organism-based
Human coronavirus 229E = assay: Antiviral activity against Human coronavirus 229E infected in HEL cells assessed as inhibition of virus-induced cytopathicity; type: functional, organism-based
[16] = Cytotoxicity against African green monkey Vero cells assessed as alteration of cell morphology by microscopic analysis; type: cell-based; conditions: chlorocebus sabaeus; in short: as §1
Human respirovirus 3 = assay: Antiviral activity against Parainfluenza virus 3 infected in human HeLa cells assessed as inhibition of virus-induced cytopathicity; type: functional, organism-based; conditions: Human respirovirus 3, HeLa
[17] = test system: Mammalian orthoreovirus 1; assay: Antiviral activity against Reovirus-1 infected in human HeLa cells assessed as inhibition of virus-induced cytopathicity; type: functional, organism-based; conditions: Mammalian orthoreovirus 1, HeLa
Influenza A virus [18] = assay: Antiviral activity against Influenza A virus H1N1 infected in MDCK cells assessed as inhibition of virus-induced cytopathicity by MTS assay; type: functional, organism-based
Human adenovirus 2 = assay: Antiviral activity against Adenovirus 2 infected in HEL cells assessed as inhibition of virus-induced cytopathicity; type: functional, organism-based; conditions: Human mastadenovirus C
Human alphaherpesvirus 1 [19] = assay: Antiviral activity against acyclovir-resistant thymidine kinase deficient Herpes simplex virus 1 KOS infected in HEL cells assessed as inhibition of virus-induced cytopathicity; type: functional, organism-based; conditions: Human alphaherpesvirus 1, KOS
Human alphaherpesvirus 2 = assay: Antiviral activity against Herpes simplex virus 2 G infected in HEL cells assessed as inhibition of virus-induced cytopathicity; type: functional, organism-based; conditions: Human alphaherpesvirus 2, strain G

Compound | EC50 (Vaccinia virus) | EC50 [1] | EC50 (Human betaherpesvirus 5 [2]) | MCC [3] | EC50 (Human alphaherpesvirus 1 [4]) | EC50 (Influenza A virus H3N2 [5]) | EC50 (Influenza B virus [6]) | EC50 [7] | MCC [8] | EC50 (Influenza A virus H3N2 [9]) | MCC [10] | EC50 (Human alphaherpesvirus 3 [11]) | EC50 (Yellow fever virus) | EC50 (Human alphaherpesvirus 3 [12]) | EC50 (Influenza A virus [13]) | EC50 (Punta Toro virus) | EC50 (Sindbis virus) | EC50 (Coxsackievirus B4) | EC50 (Human betaherpesvirus 5 [14]) | EC50 (Influenza B virus [15]) | other results
C/C(=C\CP(=O)(N[C@@H](C)C(=O)OC(C)C)Oc1cccc2c1CCCC2)Cn1ccc(=O)[nH]c1=O (stereo not given in full) | > 100 µM | > 100 µM | > 100 µM | > 100 µM | > 100 µM | > 100 µM | > 100 µM | > 100 µM | > 100 µM | > 100 µM | > 100 µM | 29.9 µM | > 100 µM | 71.5 µM | > 100 µM | > 100 µM | > 100 µM | > 100 µM | > 100 µM | > 100 µM | EC50 (Human coronavirus 229E): > 100 µM; MCC [16]: > 100 µM; EC50 (Human respirovirus 3): > 100 µM; EC50 [17]: > 100 µM; EC50 (Influenza A virus [18]): > 100 µM; EC50 (Human adenovirus 2): > 100 µM; EC50 (Human alphaherpesvirus 1 [19]): > 100 µM; EC50 (Human alphaherpesvirus 2): > 100 µM
C/C(=C\CP(=O)(N[C@@H](C)C(=O)OCc1ccccc1)Oc1cccc2c1CCCC2)Cn1cc(C)c(=O)[nH]c1=O (stereo not given in full) | > 100 µM | > 100 µM | > 100 µM | > 100 µM | > 100 µM | > 100 µM | > 100 µM | > 100 µM | ≥ 100 µM | > 100 µM | > 100 µM | 50.2 µM | > 100 µM | 47.2 µM | > 100 µM | > 100 µM | > 100 µM | > 100 µM | > 100 µM | > 100 µM | EC50 (Human coronavirus 229E): > 100 µM; MCC [16]: ≥ 100 µM; EC50 (Human respirovirus 3): > 100 µM; EC50 [17]: > 100 µM; EC50 (Influenza A virus [18]): > 100 µM; EC50 (Human adenovirus 2): > 100 µM; EC50 (Human alphaherpesvirus 1 [19]): > 100 µM; EC50 (Human alphaherpesvirus 2): > 100 µM
C/C(=C\CP(=O)(N[C@@H](C)C(=O)OC(C)C)Oc1ccccc1)Cn1ccc(=O)[nH]c1=O (stereo not given in full) | > 100 µM | > 100 µM | > 100 µM | > 100 µM | > 100 µM | > 100 µM | > 100 µM | > 100 µM | > 100 µM | > 100 µM | > 100 µM | > 100 µM | > 100 µM | > 100 µM | > 100 µM | > 100 µM | > 100 µM | > 100 µM | > 100 µM | > 100 µM | EC50 (Human coronavirus 229E): > 100 µM; MCC [16]: > 100 µM; EC50 (Human respirovirus 3): > 100 µM; EC50 [17]: > 100 µM; EC50 (Influenza A virus [18]): > 100 µM; EC50 (Human adenovirus 2): > 100 µM; EC50 (Human alphaherpesvirus 1 [19]): > 100 µM; EC50 (Human alphaherpesvirus 2): > 100 µM
C/C(=C\CP(=O)(N[C@@H](C)C(=O)OCc1ccccc1)Oc1cccc2c1CCCC2)Cn1ccc(=O)[nH]c1=O (stereo not given in full) | > 100 µM | > 100 µM | > 100 µM | > 100 µM | > 100 µM | > 100 µM | > 100 µM | > 100 µM | ≥ 100 µM | > 100 µM | > 100 µM | 55.7 µM | > 100 µM | 52.5 µM | > 100 µM | > 100 µM | > 100 µM | > 100 µM | > 100 µM | > 100 µM | EC50 (Human coronavirus 229E): > 100 µM; MCC [16]: ≥ 100 µM; EC50 (Human respirovirus 3): > 100 µM; EC50 [17]: > 100 µM; EC50 (Influenza A virus [18]): > 100 µM; EC50 (Human adenovirus 2): > 100 µM; EC50 (Human alphaherpesvirus 1 [19]): > 100 µM; EC50 (Human alphaherpesvirus 2): > 100 µM
C/C(=C\CP(=O)(N[C@@H](C)C(=O)OCc1ccccc1)Oc1cccc2ccccc12)Cn1ccc(=O)[nH]c1=O (stereo not given in full) | > 100 µM | > 100 µM | > 100 µM | > 100 µM | > 100 µM | > 100 µM | > 100 µM | > 100 µM | > 100 µM | > 100 µM | > 100 µM | 100 µM | > 100 µM | 58.5 µM | > 100 µM | > 100 µM | > 100 µM | > 100 µM | > 100 µM | > 100 µM | EC50 (Human coronavirus 229E): > 100 µM; MCC [16]: > 100 µM; EC50 (Human respirovirus 3): > 100 µM; EC50 [17]: > 100 µM; EC50 (Influenza A virus [18]): > 100 µM; EC50 (Human adenovirus 2): > 100 µM; EC50 (Human alphaherpesvirus 1 [19]): > 100 µM; EC50 (Human alphaherpesvirus 2): > 100 µM

Source: ChEMBL document CHEMBL4118253, “Expedient synthesis and biological evaluation of alkenyl acyclic nucleoside phosphonate prodrugs” (Bioorg Med Chem, 2018)
